The subject of experiment [1] is MT4. Briefly: Cytotoxic concentration based on the reduction of viability of mock-infected cells. It is filed as functional. The following applies: Homo sapiens. The procedure, abridged:
(§1)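 Mock-infected MT-4 cells; viable cell number determined by MTT method; CC50 = concentration giving 50% reduction of viability.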

The subject of experiment [2] is MT4. Briefly: Compound was evaluated for the inhibition of HIV-1 induced CPE (HTLV-III B strain ) replication in MT-4 cells. Format: functional, cell-based. The following applies: Homo sapiens. The procedure, abridged:
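HIV-1 strain HTLV-IIIB in MT-4 cells; EC50 = concentration giving 50% inhibition of virus-induced cytopathic effect; viable cells counted by MTT method.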

Experiment [3] is described as follows: Selectivity index is the ratio of CC50 and EC50 in MT-4 cells. It is filed as functional, MT4. An outline of the steps: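 MT-4 cells; selectivity index = CC50 (MTT viability of mock-infected cells) divided by EC50 (inhibition of HIV-1-induced cytopathic effect).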
The test system of experiment [4] is MT4. Briefly: Compound was evaluated for the inhibition of HIV-1 induced CPE (HTLV-III B strain ) replication in MT-4 cells. It is filed as functional, cell-based. As to conditions: Homo sapiens. The procedure, abridged:
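HTLV-IIIB strain of HIV-1 in MT-4 cells; activity read as inhibition of virus-induced cytopathic effect, viable cells counted by MTT method; EC50 is the 50% effective concentration.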

Experiment [5] can be described thus: Selectivity index is the ratio of CC50 and EC50 MT-4 cells. It is filed as functional, MT4. An outline of the steps: (§2)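 HIV-1 strain HTLV-IIIB in MT-4 cells. EC50 is 50% inhibition of virus-induced cytopathic effect. CC50 is 50% loss of viability in mock-infected cells. Viable cells were counted by the MTT method. Index = CC50/EC50.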
Experiment [6] deals with MT4. Briefly: Cytotoxic concentration based on the reduction of viability of mock-infected MT-4 cells. Format: functional. The following applies: Homo sapiens. The procedure, abridged:
as §1

Experiment [7] deals with MT4. The experiment in a line: Compound was evaluated for the inhibition of HIV-2 induced CPE (LAV-2EHO strain ) replication in MT-4 cells. As to conditions: Homo sapiens. Format: functional, cell-based.
For experiment [8], the species on record is Homo sapiens. Briefly: (§3) Selectivity index is the ratio of CC50 and EC50 in peripheral blood lymphocytes (PBL). It is filed as functional. The procedure, abridged:
(§4)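 HIV-1 strain HTLV-IIIB in peripheral blood lymphocytes. EC50 is 50% reduction of p24 antigen in culture supernatant. CC50 is 50% loss of viability in mock-infected cells, with viable cells counted by MTT. Index = CC50/EC50.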

For experiment [9], the species on record is Homo sapiens. The experiment in a line: Cytotoxic concentration based on the reduction of viability of mock-infected peripheral blood lymphocytes (PBL). Format: functional. The procedure, abridged:
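Mock-infected peripheral blood lymphocytes; CC50 = concentration giving 50% reduction in viability, viable cells measured by MTT method.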

In experiment [10] the test system is MT4. Briefly: Cytotoxic concentration based on the reduction of viability of mock-infected MT-4 cells. The following applies: Homo sapiens. Format: functional. An outline of the steps: as §1
In experiment [11] the test system is MT4. The experiment in a line: Selectivity index is the ratio of CC50 and EC50 in MT-4 cells. Format: functional, Homo sapiens. The procedure, abridged:
as §2

The species entered for experiment [12] is Homo sapiens. The experiment in a line: Cytotoxic concentration based on the reduction of viability of mock-infected peripheral blood lymphocytes (PBL). Format: functional. An outline of the steps: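 Mock-infected peripheral blood lymphocytes; viable cell number determined by MTT method; CC50 is the concentration giving 50% reduction of viability.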

Experiment [13] can be described thus: as §3. Format: functional. The procedure, abridged: as §4
The species named for experiment [14] is Homo sapiens. Briefly: Compound was evaluated for the inhibition of HIV-1 (HTLV-III B strain ) replication in peripheral blood lymphocytes (PBL), measured as p24 antigen reduction.

A value given as a limit tells only on which side of the number the result lay.

In the experiment on MT4 [1], `CN(C)C(=O)Oc1nsnc1-c1ccccc1Cl` yielded a CC50 of 161 µM. Besides, in the experiment with MT4 [2], the response was half-maximal at 0.32 µM (EC50). The Selectivity index in [3] amounted to 503.
As for `Cc1nsnc1OC(=O)N(C)C`, half-maximal cytotoxicity in the experiment with MT4 [1] (CC50) was put at 535 µM. The EC50 with MT4 [2] was > 535 µM. Also, the Selectivity index in [3] is <1.
In turn, `CN(C)C(=O)Oc1nsnc1-c1ccccc1` returned a cytotoxic concentration (CC50) in the experiment with MT4 [1] of 183 µM. The compound also yielded an EC50 in the experiment on MT4 [2] of 23 µM. For the same compound, in [3], the Selectivity index was found to be 8.
In the experiment with MT4 [1], `Oc1nsnc1-c1c(Cl)cccc1Cl` gave a CC50 of 221 µM. Further, in the experiment with MT4 [4], the midpoint of the response, the EC50, lay at 212 µM. The Selectivity index in experiment [3] is recorded as <1.
On to `CCCN(C)C(=O)Oc1nsnc1-c1c(Cl)cccc1Cl`, for which the Selectivity index in experiment [5] is recorded as 10077; in the experiment listed under Homo sapiens [8], 37500; in the experiment with MT4 [11], <1. The half-maximal effective concentration (EC50) was 0.013 µM in the experiment on MT4 [2] and > 131 µM with MT4 [7]. The CC50 amounted to 131 µM in the experiment on MT4 [6], 150 µM in the experiment filed under Homo sapiens [9] and 131 µM with MT4 [10].
In the experiment on MT4 [1], `CCN(C)C(=O)Oc1nsnc1-c1c(Cl)cccc1Cl` gave a CC50 of 136 µM. A half-maximal effect in the experiment on MT4 [2] (EC50) was put at 0.039 µM. Besides, the Selectivity index in experiment [3] amounted to 3487.
For the compound `CN(C)C(=O)Oc1nsnc1-c1c(Cl)cccc1Cl`, the CC50 in the experiment on MT4 [1] turned out to be 145 µM. Further, it took 0.24 µM to reach a half-maximal effect in the experiment on MT4 [2] (EC50). Moreover, in experiment [3], the Selectivity index worked out at 604.
`CN(C)C(=O)Oc1cnsn1` returned a CC50 with MT4 [1] of 560 µM. Also, the EC50 in the experiment with MT4 [2] is > 560 µM. Further, the Selectivity index in experiment [3] is <1.
Taken in the same sequence, the figures for `CCCCN(C)C(=O)Oc1nsnc1-c1c(Cl)cccc1Cl` were 29 µM, 0.039 µM and 744.
Consider `CCCCCCN(C)C(=O)Oc1nsnc1-c1c(Cl)cccc1Cl`, for which it took 16 µM to reach half-maximal cytotoxicity in the experiment on MT4 [1] (CC50). For the same compound, in the experiment on MT4 [2], the 50% effective concentration (EC50) turned out to be 0.1 µM. Moreover, the Selectivity index in [3] amounted to 160.
Take `CC(=O)c1ccc(C)cc1NC(C(N)=O)c1c(Cl)cccc1Cl` (centres undefined) [LOVIRIDE]: the CC50 was 137 µM in the experiment with MT4 [1] and 48 µM in the experiment filed under Homo sapiens [12]. For the same compound, the EC50 with MT4 [2] was 0.006 µM; in the experiment filed under Homo sapiens [14], 0.11 µM. The Selectivity index in experiment [13] turned out to be 436; in experiment [3] it was 22833.
Turning to `Cc1ccnc2c1NC(=O)c1cccnc1N2C1CC1` [NEVIRAPINE], in the experiment on MT4 [1], the CC50 is 290 µM. For the same compound, the EC50 in the experiment on MT4 [2] turned out to be 0.073 µM. Further, the Selectivity index in [3] is reported as 3973.
On to `Cc1cn([C@H]2C[C@H](N=[N+]=[N-])[C@@H](CO)O2)c(=O)[nH]c1=O` [ZIDOVUDINE], for which the CC50 came out at 3.2 µM in the experiment on MT4 [1] and 83 µM in the experiment filed under Homo sapiens [12]. The EC50 in the experiment on MT4 [2] is 0.004 µM; in the experiment filed under Homo sapiens [14] it was 0.003 µM. For the same compound, in experiment [13], the Selectivity index was determined as 27667.

The term CC50 denotes the concentration giving 50% cytotoxicity. Read a low CC50 as greater toxicity to the cells. In general, EC50 refers to the concentration needed to bring the measured effect to its halfway point.

The values are drawn from ChEMBL document CHEMBL1128389, “Thiadiazole derivatives: highly potent and specific HIV-1 reverse transcriptase inhibitors” (J Med Chem, 1995).
